Measured values reported in ChEMBL document CHEMBL5032502, “Syntheses, Biological Evaluations, and Mechanistic Studies of Benzo[c][1,2,5]oxadiazole Derivatives as Potent PD-L1 Inhibitors with In Vivo Antitumor Activity” (J Med Chem, 2021).
Activity calls are given as the source filed them. No cut-off for these calls is given here.

Key:
MC-38 [1] = assay: Antitumor activity against mouse MC38 cells xenografted in C57BL/6 mouse assessed as increase in ratio of CD8 positive T cells to CD4 positive T cells at 25 mg/kg, po by flow cytometry analysis; type: functional, organism-based
Procedure, shortened: (§1)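 Tumours taken from PD-L1-humanized mice carrying MC38-hPD-L1 tumours and dosed orally at 5 or 25 mg/kg daily. Tissue digested to single cells, red cells lysed with ACK buffer, Fc blocked. Surface stain 60 min for CD45, CD3, CD4, CD8, CD335, CD11b, Ly6G, Ly6C and F4/80, with a viability dye. Intracellular FOXP3 stain after permeabilization. Mean ± SEM, n = 7−8, one-way ANOVA.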

[2] = Oral bioavailability in C57BL/6 mouse at 10 mg/kg measured upto 24 hrs by LC-MS analysis; type: ADME, organism-based; conditions: in vivo
Procedure, shortened: (§2)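 Male Sprague-Dawley rats or C57BL/6 mice fasted 12 h before dosing, given oral (po) or intravenous (iv) doses. Plasma levels measured by LC-MS. Parameters reported as mean ± SEM, n = 3.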

[3] = Clearance in Sprague-Dawley rat at 9 mg/kg, iv measured upto 24 hrs by LC-MS analysis; type: ADME, organism-based; conditions: in vivo
Procedure, shortened: (§3)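 Male animals fasted 12 h before dosing. Plasma levels measured by LC-MS, with the prodrug quantified as the parent acid. Mean ± SEM, n = 3.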

MC-38 [4] = assay: Antitumor activity against PD-L1 humanized mouse MC38 cells implanted in PD-L1 humanized C57BL/6 mouse assessed as tumor growth inhibition at 25 mg/kg, po measured after 30 days; type: functional; conditions: MC-38, po, 720 h, time 30 day, read-out: TGI
Procedure, shortened: (§4)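 PD-L1-humanized C57BL/6 mice given 1 × 10⁶ MC38-hPD-L1(Tg)-mPDL1(KO) cells in the right flank. Once tumours reached 50 mm³, randomized into three groups: CMC-Na vehicle, 25 or 50 mg/kg by daily oral gavage for 30 days. TGI from mean tumour volume of treated versus vehicle groups. n = 6.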

B16-F10 = assay: Antitumor activity against mouse B16-F10 cells implanted in C57BL/6 mouse assessed as tumor growth inhibition at 45 mg/kg, po measured after 18 days; type: functional; conditions: 432 h, time 18 day, read-out: TGI
Procedure, shortened: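 Female C57BL/6J mice, 8 weeks old, injected dorsally with 1 × 10⁶ B16-F10 cells in PBS. Daily oral gavage started the same day (day 1), in 0.5% CMC-Na vehicle. Tumour size and body weight recorded daily, volume = 0.5 × L × W². Sacrifice on day 18, tumours excised and weighed. TGI = (1 − Vt/Vv) × 100.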

MC-38 [5] = assay: Antitumor activity against mouse MC38 cells xenografted in C57BL/6 mouse assessed as change in regulatory T cells at 25 mg/kg, po by flow cytometry analysis; type: functional, organism-based; procedure, shortened: as §1
[6] = Half life in C57BL/6 mouse at 10 mg/kg, po measured upto 24 hrs by LC-MS analysis; type: ADME, organism-based; conditions: in vivo; procedure, shortened: as §3
[7] = Subacute toxicity in C57BL/6 mouse assessed as mortality at 2000 mg/kg, po observed for 30 days; type: organism-based; conditions: in vivo, 720 h, time 30 day
MC-38 [8] = assay: Antitumor activity against mouse MC38 cells xenografted in C57BL/6 mouse assessed as reduction in macrophages at 25 mg/kg, po by flow cytometry analysis; type: functional, organism-based; procedure, shortened: as §1
[9] = Acute toxicity in C57BL/6 mouse assessed as body weight loss at 2000 mg/kg, po observed for 30 days; type: organism-based; conditions: in vivo, 720 h, time 30 day
Procedure, shortened: (§5)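 Healthy C57BL/6 mice got a single oral 2000 mg/kg dose. Mortality and body weight were then recorded over a 30-day observation period.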

[10] = AUC (0 to t) in C57BL/6 mouse at 2 mg/kg, iv measured upto 24 hrs by LC-MS analysis; type: ADME, organism-based; set-up: route intravenous, dose 2 mg/kg, time <=24; conditions: in vivo; procedure, shortened: as §3
[11] = Acute toxicity in C57BL/6 mouse assessed as mortality at 2000 mg/kg, po observed for 30 days; type: organism-based; conditions: in vivo, 720 h, time 30 day; procedure, shortened: as §5
MC-38 [12] = assay: Antitumor activity against mouse MC38 cells xenografted in C57BL/6 mouse assessed as reduction in mMDSC cells at 25 mg/kg, po by flow cytometry analysis; type: functional, organism-based; procedure, shortened: as §1
[13] = Cmax in C57BL/6 mouse at 10 mg/kg, po measured upto 24 hrs by LC-MS analysis; type: ADME, organism-based; set-up: route oral, dose 10 mg/kg, time <=24; conditions: in vivo; procedure, shortened: as §3
[14] = AUC (0 to t) in Sprague-Dawley rat at 9 mg/kg, iv measured upto 24 hrs by LC-MS analysis; type: ADME, organism-based; set-up: route intravenous, dose 9 mg/kg, time <=24; conditions: in vivo; procedure, shortened: as §3
[15] = Cmax in C57BL/6 mouse at 2 mg/kg, iv measured upto 24 hrs by LC-MS analysis; type: ADME, organism-based; set-up: route intravenous, dose 2 mg/kg, time <=24; conditions: in vivo; procedure, shortened: as §3
[16] = Cmax in Sprague-Dawley rat at 45 mg/kg, po measured upto 24 hrs by LC-MS analysis; type: ADME, organism-based; set-up: route oral, dose 45 mg/kg, time <=24; conditions: in vivo; procedure, shortened: as §3
MC-38 [17] = assay: Antitumor activity against PD-L1 humanized mouse MC38 cells implanted in PD-L1 humanized C57BL/6 mouse assessed as tumor growth inhibition at 5 mg/kg, po measured after 27 days; type: functional; conditions: MC-38, po, 648 h, time 27 day, read-out: TGI
Procedure, shortened: (§6)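 Female PD-L1-humanized C57BL/6 mice, 6 weeks old, injected in the right flank with 1 × 10⁶ MC38-hPD-L1(Tg)-mPDL1(KO) cells in PBS. At 50 mm³ tumours, animals randomized to 0.5% CMC-Na vehicle or drug by daily oral gavage. Tumours measured twice weekly, volume = 0.5 × L × W². Sacrifice on day 27. TGI = (1 − Vt/Vv) × 100. n = 8.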

[18] = Toxicity in C57BL/6 mouse assessed as effect on creatinine kinase level at 2000 mg/kg, po observed for 30 days; type: organism-based; conditions: in vivo, 720 h, time 30 day
[19] = Clearance in C57BL/6 mouse at 2 mg/kg, iv measured upto 24 hrs by LC-MS analysis; type: ADME, organism-based; conditions: in vivo; procedure, shortened: as §3
MC-38 [20] = assay: Antitumor activity against PD-L1 humanized mouse MC38 cells implanted in PD-L1 humanized C57BL/6 mouse assessed as tumor growth inhibition at 50 mg/kg, po measured after 30 days; type: functional; conditions: MC-38, po, 720 h, time 30 day, read-out: TGI; procedure, shortened: as §4
[21] = Half life in Sprague-Dawley rat at 9 mg/kg, iv measured upto 24 hrs by LC-MS analysis; type: ADME, organism-based; conditions: in vivo; procedure, shortened: as §3
[22] = Oral bioavailability in Sprague-Dawley rat at 45 mg/kg measured upto 24 hrs by LC-MS analysis; type: ADME, organism-based; conditions: in vivo; procedure, shortened: as §2
MC-38 [23] = assay: Antitumor activity against PD-L1 humanized mouse MC38 cells implanted in PD-L1 humanized C57BL/6 mouse assessed as tumor growth inhibition at 25 mg/kg, po measured after 27 days; type: functional; conditions: MC-38, po, 648 h, time 27 day, read-out: TGI; procedure, shortened: as §6
MC-38 [24] = assay: Antitumor activity against mouse MC38 cells implanted in C57BL/6 mouse assessed as tumor growth inhibition at 50 mg/kg, po measured after 14 days; type: functional; conditions: MC-38, po, 336 h, time 14 day, read-out: TGI
[25] = Toxicity in C57BL/6 mouse assessed as effect on BUN level at 2000 mg/kg, po observed for 30 days; type: organism-based; conditions: in vivo, 720 h, time 30 day
[26] = Subacute toxicity in C57BL/6 mouse assessed as organ weight change po observed for 30 days; conditions: in vivo, 720 h
[27] = Half life in Sprague-Dawley rat at 45 mg/kg, po measured upto 24 hrs by LC-MS analysis; type: ADME, organism-based; conditions: in vivo; procedure, shortened: as §3
[28] = Tmax in Sprague-Dawley rat at 9 mg/kg, iv measured upto 24 hrs by LC-MS analysis; type: ADME, organism-based; conditions: in vivo; procedure, shortened: as §2

CCOC(=O)[C@@H](CO)NCc1cc(Cl)c(OCc2cccc(-c3ccccc3)c2Br)cc1OCc1ccc2nonc2c1.Cl
Activity (MC-38 [1]): Active
bioavailability [2]: 7.7%
clearance [3]: 23.8 mL/min/kg
inhibition in vivo at 25 mg/kg (MC-38 [4]): 44.2%
inhibition in vivo at 45 mg/kg (B16-F10): 70.7%
Activity (MC-38 [5]): inactive
half-life [6]: 1.55 h
Activity [7]: Non-Toxic
Activity (MC-38 [8]): Active
Activity [9]: Non-Toxic
AUC(0-t) at 24 h [10]: 1150 ng·h/mL
Activity [11]: Non-Toxic
Activity (MC-38 [12]): Active
Cmax [13]: 150 ng/mL
AUC(0-t) at 24 h [14]: 6280 ng·h/mL
Cmax [15]: 2820 ng/mL
Cmax [16]: 488 ng/mL
inhibition in vivo at 5 mg/kg (MC-38 [17]): 19.3%
Activity [18]: Non-Toxic
clearance [19]: 28.7 mL/min/kg
inhibition in vivo at 50 mg/kg (MC-38 [20]): 30.8%
half-life [21]: 5.02 h
bioavailability [22]: 9.12%
inhibition in vivo at 25 mg/kg (MC-38 [23]): 32.5%
inhibition in vivo at 50 mg/kg (MC-38 [24]): 50.9%
Activity [25]: Non-Toxic
Activity [26]: Non-Toxic
half-life [27]: 3.43 h
Tmax [28]: 4.8 min
